Calls of active or inactive are those of the source. The rule behind the calls is not given here.
Assays:
Homo sapiens [1] = species: Homo sapiens; test: Inhibition of TNFalpha-stimulated NF-kappaB (unknown origin) activation expressed in HEK293 cells at 20 ug/ml incubated for 6 hrs with TNFalpha followed by incubation in dark for 30 mins by luciferase reporter gene assay relative to control; format: cell-based
Procedure, shortened: (§1)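 HEK293 cells stably carrying NF-κB-responsive luciferase reporter (selected with 1 mg/mL G418) seeded, after 24 h stimulated with TNF-α 0.2 μg/mL, then exposed to compounds for 6 h; lysate incubated with luciferase substrate 30 min in dark, luminescence read. Screening at 20 µg/mL as percent inhibition; IC50 from nine concentrations, 0.78-20 μM. PS-341 reference.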

NCI-H157 = test: Antiproliferative activity against human NCI-H157 cells after 48 hrs by MTT assay; format: functional, cell-based; conditions: NCI-H157, 48 h
Procedure, shortened: (§2)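 Tumour cell lines MCF-7, A549, H157, HepG2 and HL-60 were tested by MTT method; doxorubicin served as positive control.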

[2] = Cytotoxicity against HEK293 cells assessed as cell viability at 20 ug/ml relative to control; format: cell-based; conditions: human, read-out: Activity
Procedure, shortened: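 HEK293/NF-κB reporter cells exposed to compounds at 20 µg/mL; cytotoxicity assessed.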

HL-60 = test: Antiproliferative activity against human HL60 cells after 48 hrs by MTT assay; format: functional, cell-based; conditions: HL-60, 48 h; procedure, shortened: as §2
HepG2 = test: Antiproliferative activity against human HepG2 cells after 48 hrs by MTT assay; format: functional, cell-based; conditions: HepG2, 48 h; procedure, shortened: as §2
[3] = Inhibition of TNFalpha-stimulated NF-kappaB (unknown origin) activation expressed in HEK293 cells incubated for 6 hrs with TNFalpha followed by incubation in dark for 30 mins by luciferase reporter gene assay; format: cell-based; conditions: Homo sapiens; procedure, shortened: as §1
MCF7 = test: Antiproliferative activity against human MCF7 cells after 48 hrs by MTT assay; format: functional, cell-based; conditions: MCF7, 48 h; procedure, shortened: as §2
A549 = test: Antiproliferative activity against human A549 cells after 48 hrs by MTT assay; format: functional, cell-based; conditions: A549, 48 h; procedure, shortened: as §2
Homo sapiens [4] = species: Homo sapiens; test: Inhibition of TNFalpha-stimulated NF-kappaB (unknown origin) activation assessed as IkappaBalpha degradation at 10 uM after 4 hrs by Western blot analysis

CC(=O)[C@H]1CC[C@H]2[C@@H]3CC=C4C[C@@H](OC(=O)NCCNC(=O)/C(C#N)=C/c5ccc(Br)cc5)CC[C@]4(C)[C@H]3CC[C@]12C
inhibition (Homo sapiens [1]): 15.9%

CC(=O)[C@H]1CC[C@H]2[C@@H]3CC=C4C[C@@H](OC(=O)NCCNC(=O)CC#N)CC[C@]4(C)[C@H]3CC[C@]12C
IC50 (NCI-H157): > 50 µM
viability at 20 ug/ml [2]: 87.9%
IC50 (HL-60): > 50 µM
IC50 (HepG2): > 50 µM
IC50 [3]: 12.4 µM
inhibition (Homo sapiens [1]): 74.4%
IC50 (MCF7): > 50 µM
IC50 (A549): > 50 µM

CC(=O)[C@H]1CC[C@H]2[C@@H]3CC=C4C[C@@H](OC(=O)NCCNC(=O)/C(C#N)=C/c5ccc(O)cc5)CC[C@]4(C)[C@H]3CC[C@]12C
inhibition (Homo sapiens [1]): 44.9%

CC(=O)[C@H]1CC[C@H]2[C@@H]3CC=C4C[C@@H](OC(=O)NCCNC(=O)/C(C#N)=C/c5cccc(Br)c5)CC[C@]4(C)[C@H]3CC[C@]12C
inhibition (Homo sapiens [1]): 30.9%

CC(=O)[C@H]1CC[C@H]2[C@@H]3CC=C4C[C@@H](OC(=O)NCCNC(=O)/C(C#N)=C/c5ccc(O)c(O)c5)CC[C@]4(C)[C@H]3CC[C@]12C
inhibition (Homo sapiens [1]): 59.3%

COc1cccc(/C=C(\C#N)C(=O)NCCNC(=O)O[C@H]2CC[C@@]3(C)C(=CC[C@H]4[C@@H]5CC[C@H](C(C)=O)[C@@]5(C)CC[C@@H]43)C2)c1
inhibition (Homo sapiens [1]): 22.2%

CC(=O)[C@H]1CC[C@H]2[C@@H]3CC=C4C[C@@H](OC(=O)NCCNC(=O)/C(C#N)=C/c5ccc(Cl)cc5)CC[C@]4(C)[C@H]3CC[C@]12C
inhibition (Homo sapiens [1]): 18.8%

COc1cc(/C=C(\C#N)C(=O)NCCNC(=O)O[C@H]2CC[C@@]3(C)C(=CC[C@H]4[C@@H]5CC[C@H](C(C)=O)[C@@]5(C)CC[C@@H]43)C2)cc(O)c1OC
inhibition (Homo sapiens [1]): 22.6%

CC(=O)[C@H]1CC[C@H]2[C@@H]3CC=C4C[C@@H](OC(=O)NCCNC(=O)OC(C)(C)C)CC[C@]4(C)[C@H]3CC[C@]12C
IC50 (NCI-H157): > 50 µM
viability at 20 ug/ml [2]: 85.5%
IC50 (HL-60): > 50 µM
IC50 (HepG2): > 50 µM
IC50 [3]: 12.2 µM
inhibition (Homo sapiens [1]): 76.6%
IC50 (MCF7): > 50 µM
IC50 (A549): > 50 µM

COc1cc(/C=C(\C#N)C(=O)NCCNC(=O)O[C@H]2CC[C@@]3(C)C(=CC[C@H]4[C@@H]5CC[C@H](C(C)=O)[C@@]5(C)CC[C@@H]43)C2)ccc1O
inhibition (Homo sapiens [1]): 34.6%

CC(=O)[C@H]1CC[C@H]2[C@@H]3CC=C4C[C@@H](OC(=O)NCCNC(=O)/C(C#N)=C/c5cccc(C#N)c5)CC[C@]4(C)[C@H]3CC[C@]12C
IC50 (NCI-H157): 21.3 µM
viability at 20 ug/ml [2]: 59.6%
IC50 (HL-60): 15.6 µM
IC50 (HepG2): > 50 µM
IC50 [3]: 3.3 µM
inhibition (Homo sapiens [1]): 81.4%
IC50 (MCF7): 8.8 µM
IC50 (A549): 30.9 µM

CC(=O)[C@H]1CC[C@H]2[C@@H]3CC=C4C[C@@H](OC(=O)NCCNC(=O)/C(C#N)=C/c5ccc(C#N)cc5)CC[C@]4(C)[C@H]3CC[C@]12C
IC50 (NCI-H157): 24.5 µM
viability at 20 ug/ml [2]: 64.4%
IC50 (HL-60): > 100 µM
IC50 (HepG2): > 50 µM
IC50 [3]: 7.5 µM
inhibition (Homo sapiens [1]): 64.4%
IC50 (MCF7): > 50 µM
IC50 (A549): > 50 µM

COc1ccc(/C=C(\C#N)C(=O)NCCNC(=O)O[C@H]2CC[C@@]3(C)C(=CC[C@H]4[C@@H]5CC[C@H](C(C)=O)[C@@]5(C)CC[C@@H]43)C2)cc1O
inhibition (Homo sapiens [1]): 14.5%

COc1cc(/C=C(\C#N)C(=O)NCCNC(=O)O[C@H]2CC[C@@]3(C)C(=CC[C@H]4[C@@H]5CC[C@H](C(C)=O)[C@@]5(C)CC[C@@H]43)C2)cc(OC)c1O
inhibition (Homo sapiens [1]): 5%

CC(=O)[C@H]1CC[C@H]2[C@@H]3CC=C4C[C@@H](OC(=O)NCCNC(=O)/C(C#N)=C/c5ccc(F)cc5)CC[C@]4(C)[C@H]3CC[C@]12C
inhibition (Homo sapiens [1]): 43.1%

COc1ccc(/C=C(\C#N)C(=O)NCCNC(=O)O[C@H]2CC[C@@]3(C)C(=CC[C@H]4[C@@H]5CC[C@H](C(C)=O)[C@@]5(C)CC[C@@H]43)C2)cc1
inhibition (Homo sapiens [1]): 22.3%

CC(=O)[C@H]1CC[C@H]2[C@@H]3CC=C4C[C@@H](OC(=O)NCCNC(=O)/C(C#N)=C/c5ccc(N(C)C)cc5)CC[C@]4(C)[C@H]3CC[C@]12C
inhibition (Homo sapiens [1]): 1.2%

CC(=O)[C@H]1CC[C@H]2[C@@H]3CC=C4C[C@@H](OC(=O)NCCNC(=O)/C(C#N)=C/c5ccc(C(C)C)cc5)CC[C@]4(C)[C@H]3CC[C@]12C
inhibition (Homo sapiens [1]): 2.1%

CC(=O)[C@H]1CC[C@H]2[C@@H]3CC=C4C[C@@H](OC(=O)NCCNC(=O)/C(C#N)=C/c5ccc([N+](=O)[O-])cc5)CC[C@]4(C)[C@H]3CC[C@]12C
IC50 (NCI-H157): > 50 µM
viability at 20 ug/ml [2]: 74.5%
inhibition (Homo sapiens [4]): Active
IC50 (HL-60): 10.1 µM
IC50 (HepG2): > 50 µM
IC50 [3]: 10.3 µM
inhibition (Homo sapiens [1]): 78.3%
IC50 (MCF7): > 50 µM
IC50 (A549): > 50 µM

COc1ccccc1/C=C(\C#N)C(=O)NCCNC(=O)O[C@H]1CC[C@@]2(C)C(=CC[C@H]3[C@@H]4CC[C@H](C(C)=O)[C@@]4(C)CC[C@@H]32)C1
inhibition (Homo sapiens [1]): 17.8%

CC(=O)[C@H]1CC[C@H]2[C@@H]3CC=C4C[C@@H](OC(=O)NCCNC(=O)/C(C#N)=C/c5ccccc5)CC[C@]4(C)[C@H]3CC[C@]12C
inhibition (Homo sapiens [1]): 46.7%

COc1ccc(/C=C(\C#N)C(=O)NCCNC(=O)O[C@H]2CC[C@@]3(C)C(=CC[C@H]4[C@@H]5CC[C@H](C(C)=O)[C@@]5(C)CC[C@@H]43)C2)cc1OC
inhibition (Homo sapiens [1]): 5.8%

CC(=O)[C@H]1CC[C@H]2[C@@H]3CC=C4C[C@@H](OC(=O)NCCNC(=O)/C(C#N)=C/c5ccc6c(c5)OCCO6)CC[C@]4(C)[C@H]3CC[C@]12C
inhibition (Homo sapiens [1]): 4.2%

CC(=O)[C@H]1CC[C@H]2[C@@H]3CC=C4C[C@@H](OC(=O)NCCNC(=O)/C(C#N)=C/c5cccc(Cl)c5)CC[C@]4(C)[C@H]3CC[C@]12C
inhibition (Homo sapiens [1]): 46.4%

CC(=O)[C@H]1CC[C@H]2[C@@H]3CC=C4C[C@@H](OC(=O)NCCNC(=O)/C(C#N)=C/c5cccc([N+](=O)[O-])c5)CC[C@]4(C)[C@H]3CC[C@]12C
IC50 (NCI-H157): 30.6 µM
viability at 20 ug/ml [2]: 54.7%
IC50 (HL-60): 11.2 µM
IC50 (HepG2): > 50 µM
IC50 [3]: 2.5 µM
inhibition (Homo sapiens [1]): 83.9%
IC50 (MCF7): 6.5 µM
IC50 (A549): 36.2 µM

CCN(CC)c1ccc(/C=C(\C#N)C(=O)NCCNC(=O)O[C@H]2CC[C@@]3(C)C(=CC[C@H]4[C@@H]5CC[C@H](C(C)=O)[C@@]5(C)CC[C@@H]43)C2)cc1
inhibition (Homo sapiens [1]): 0.5%

CC(=O)[C@H]1CC[C@H]2[C@@H]3CC=C4C[C@@H](OC(=O)NCCNC(=O)/C(C#N)=C/c5cccc(F)c5)CC[C@]4(C)[C@H]3CC[C@]12C
IC50 (NCI-H157): 17.9 µM
viability at 20 ug/ml [2]: 60.8%
IC50 (HL-60): 45.6 µM
IC50 (HepG2): > 50 µM
IC50 [3]: 7.1 µM
inhibition (Homo sapiens [1]): 64.2%
IC50 (MCF7): 6.1 µM
IC50 (A549): > 50 µM

CC(C)C[C@H](NC(=O)[C@H](Cc1ccccc1)NC(=O)c1cnccn1)B(O)O [BORTEZOMIB]
IC50 [3]: 0.03 µM

COc1cccc2c1C(=O)c1c(O)c3c(c(O)c1C2=O)C[C@@](O)(C(=O)CO)C[C@@H]3O[C@H]1C[C@H](N)[C@H](O)[C@H](C)O1 [DOXORUBICIN]
IC50 (NCI-H157): 0.61 µM
IC50 (HL-60): 0.91 µM
IC50 (MCF7): 4.4 µM
IC50 (A549): 11 µM

— ChEMBL document CHEMBL4043228, “Design and synthesis of pregnenolone/2-cyanoacryloyl conjugates with dual NF-κB inhibitory and anti-proliferative activities” (Bioorg Med Chem Lett, 2017)
